pEC50: −log10 of the molar value. Active and inactive are the calls of the source. No rule for the calls is given here.
Test system: Human alphaherpesvirus 1
Test: Antiviral activity against HSV1 KOS infected in african green monkey Vero cells after 3 days by plaque reduction assay
Format: functional, organism-based
Conditions: Human alphaherpesvirus 1, KOS, 72 h
Procedure, shortened: (§1)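 Plaque reduction assay. Vero 76 cells at 2 × 10^5/well, grown overnight to confluence in D-MEM with 10% FBS. Infected 2 h with 50–100 PFU/well, unadsorbed virus removed. Overlay of D-MEM with 1% inactivated FBS and 0.75% methylcellulose, with or without serial compound dilutions. Incubated at 37 °C for 3 days (HSV-1 KOS, CVB-2 Ohio-1) or 5 days (RSV A2). Fixed and stained with crystal violet in 50% ethanol; plaques counted; EC50 by linear regression.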

Row | SMILES | pEC50
1 | O=C(CCl)Nc1ccc(-c2nc3cc(C(F)(F)F)ccc3[nH]2)cc1 | < 4.46
2 | CCC(=O)Nc1ccc(-c2nc3ccccc3[nH]2)cc1 | < 4.00
3 | COc1c(C)c2c(c(O)c1C/C=C(\C)CCC(=O)O)C(=O)OC2 [MYCOPHENOLIC ACID] | < 4.89
4 | C[C@@]1(O)[C@H](O)[C@@H](CO)O[C@H]1n1cnc2c(=O)[nH]c(N)nc21 [2'-B-METHYL-GUANOSINE] | < 4.00
5 | O=C(CNC12CC3CC(CC(C3)C1)C2)Nc1ccc(-c2nc3cc(C(F)(F)F)ccc3[nH]2)cc1 | 4.35

Test system: Bovine viral diarrhea virus 1
Test: Antiviral activity against Bovine viral diarrhea virus NADL infected in MDBK cells assessed as protection from virus-induced cytopathogenicity after 3 to 4 days by MTT method
Format: functional, organism-based, Bovine viral diarrhea virus 1-NADL
Conditions: Bovine viral diarrhea virus isolates and strains, MDBK
Procedure, shortened: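 Cytopathogenicity protection assay. MDBK cells at 3 × 10^4/well, grown overnight to confluence. Infected with BVDV NADL at m.o.i. 0.01 in MEM-E with 0.5% inactivated FBS, 1 mM Na pyruvate and 1% kanamycin. Serial compound dilutions added after 1 h. After 3–4 days at 37 °C, viability read by MTT; EC50 is the concentration giving 50% protection.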

Row | SMILES | pEC50
6 | O=C(CCl)Nc1ccc(-c2nc3cc(C(F)(F)F)ccc3[nH]2)cc1 | < 4.77
7 | CCC(=O)Nc1ccc(-c2nc3ccccc3[nH]2)cc1 | 4.33
8 | COc1c(C)c2c(c(O)c1C/C=C(\C)CCC(=O)O)C(=O)OC2 [MYCOPHENOLIC ACID] | < 4.38
9 | O=C(CNC12CC3CC(CC(C3)C1)C2)Nc1ccc(-c2nc3cc(C(F)(F)F)ccc3[nH]2)cc1 | < 4.64

Test system: Human immunodeficiency virus 1
Test: Antiviral activity against HIV1 3B infected in human MT4 cells assessed as protection from virus-induced cytopathogenicity after 4 days by MTT method
Format: functional, organism-based
Conditions: not given
Procedure, shortened: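 MT-4 cells, 1 × 10^4/well in RPMI with or without serial compound dilutions, infected with HIV-1 IIIB, 100 CCID50 (m.o.i. 0.01). Protection from virus-induced cytopathogenicity read by MTT.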

Row | SMILES | Activity
10 | O=C(CCl)Nc1ccc(-c2nc3cc(C(F)(F)F)ccc3[nH]2)cc1 | inactive
11 | CCC(=O)Nc1ccc(-c2nc3ccccc3[nH]2)cc1 | inactive
12 | O=C(CNC12CC3CC(CC(C3)C1)C2)Nc1ccc(-c2nc3cc(C(F)(F)F)ccc3[nH]2)cc1 | inactive

Test system: Respiratory syncytial virus
Test: Antiviral activity against RSV A2 infected in african green monkey Vero cells after 5 days by plaque reduction assay
Format: functional, organism-based
Conditions: human respiratory syncytial virus, A2, Vero, 120 h
Procedure, shortened: as §1

Row | SMILES | pEC50
13 | O=c1cnn([C@@H]2O[C@H](CO)[C@@H](O)[C@H]2O)c(=O)[nH]1 (stereo in doubt; form 1) [6-AZAURIDINE] | 5.92
14 | COc1c(C)c2c(c(O)c1C/C=C(\C)CCC(=O)O)C(=O)OC2 [MYCOPHENOLIC ACID] | 6.22
15 | C[C@@]1(O)[C@H](O)[C@@H](CO)O[C@H]1n1cnc2c(=O)[nH]c(N)nc21 [2'-B-METHYL-GUANOSINE] | < 4.00

Test system: not listed separately
Test: Cytotoxicity against african green monkey Vero cells
Format: cell-based
Conditions: chlorocebus sabaeus
Procedure, shortened: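 Vero 76 monolayers exposed to serial compound dilutions, run in parallel on the same 24-well plates as the plaque-reduction assays. CC50 is the concentration reducing viability of mock-infected cells by 50%.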

Row | SMILES | CC50 [µM]
16 | O=C(CCl)Nc1ccc(-c2nc3cc(C(F)(F)F)ccc3[nH]2)cc1 | 35
17 | CCC(=O)Nc1ccc(-c2nc3ccccc3[nH]2)cc1 | > 100
18 | COc1c(C)c2c(c(O)c1C/C=C(\C)CCC(=O)O)C(=O)OC2 [MYCOPHENOLIC ACID] | ≥ 13
19 | C[C@@]1(O)[C@H](O)[C@@H](CO)O[C@H]1n1cnc2c(=O)[nH]c(N)nc21 [2'-B-METHYL-GUANOSINE] | > 100
20 | O=C(CNC12CC3CC(CC(C3)C1)C2)Nc1ccc(-c2nc3cc(C(F)(F)F)ccc3[nH]2)cc1 | 45

Test system: not listed separately
Test: Cytotoxicity against MDBK cells after 48 to 96 hrs by MTT assay
Format: cell-based, Bos taurus
Conditions: cattle, MDBK cells
Procedure, shortened: (§2)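 Cell seeding: MDBK at 6 × 10^5 cells/mL in MEM-E with 10% horse serum and 1 mM Na pyruvate; BHK at 1 × 10^6 cells/mL in MEM-E with 10% FBS. Serial compound dilutions, 37 °C, 5% CO2. Viability of mock-infected cells by MTT after 48–96 h; CC50 is the concentration reducing viability by 50%.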

Row | SMILES | CC50 [µM]
21 | O=C(CCl)Nc1ccc(-c2nc3cc(C(F)(F)F)ccc3[nH]2)cc1 | 17
22 | CCC(=O)Nc1ccc(-c2nc3ccccc3[nH]2)cc1 | > 100
23 | C[C@@]1(O)[C@H](O)[C@@H](CO)O[C@H]1n1cnc2c(=O)[nH]c(N)nc21 [2'-B-METHYL-GUANOSINE] | > 100
24 | O=C(CNC12CC3CC(CC(C3)C1)C2)Nc1ccc(-c2nc3cc(C(F)(F)F)ccc3[nH]2)cc1 | 23

Test system: not listed separately
Test: Cytotoxicity against BHK cells after 48 to 96 hrs by MTT assay
Format: cell-based, Mesocricetus auratus
Conditions: hamster
Procedure, shortened: as §2

Row | SMILES | CC50 [µM]
25 | O=C(CCl)Nc1ccc(-c2nc3cc(C(F)(F)F)ccc3[nH]2)cc1 | 22
26 | CCC(=O)Nc1ccc(-c2nc3ccccc3[nH]2)cc1 | ≥ 100
27 | COc1c(C)c2c(c(O)c1C/C=C(\C)CCC(=O)O)C(=O)OC2 [MYCOPHENOLIC ACID] | > 100
28 | C[C@@]1(O)[C@H](O)[C@@H](CO)O[C@H]1n1cnc2c(=O)[nH]c(N)nc21 [2'-B-METHYL-GUANOSINE] | 90
29 | O=C(CNC12CC3CC(CC(C3)C1)C2)Nc1ccc(-c2nc3cc(C(F)(F)F)ccc3[nH]2)cc1 | 18

Test system: Vaccinia virus
Test: Antiviral activity against Vaccinia virus Elstree-Lister infected in african green monkey Vero cells after 3 days by plaque reduction assay
Format: functional, organism-based
Conditions: Orthopoxvirus vaccinia, 72 h

Row | SMILES | pEC50
30 | O=c1cnn([C@@H]2O[C@H](CO)[C@@H](O)[C@H]2O)c(=O)[nH]1 (stereo in doubt; form 1) [6-AZAURIDINE] | 4.96
31 | C[C@@]1(O)[C@H](O)[C@@H](CO)O[C@H]1n1cnc2c(=O)[nH]c(N)nc21 [2'-B-METHYL-GUANOSINE] | < 4.00

Test system: Poliovirus 1
Test: Antiviral activity against Polio virus type1 Sabin strain Chat infected in african green monkey Vero cells after 2 days by plaque reduction assay
Format: functional, organism-based, Human poliovirus 1 strain Sabin
Conditions: Enterovirus C, 48 h

Row | SMILES | pEC50
32 | O=c1cnn([C@@H]2O[C@H](CO)[C@@H](O)[C@H]2O)c(=O)[nH]1 (stereo in doubt; form 1) [6-AZAURIDINE] | < 4.70
33 | O=C(CCl)Nc1ccc(-c2nc3cc(C(F)(F)F)ccc3[nH]2)cc1 | < 4.46
34 | CCC(=O)Nc1ccc(-c2nc3ccccc3[nH]2)cc1 | 4.46
35 | COc1c(C)c2c(c(O)c1C/C=C(\C)CCC(=O)O)C(=O)OC2 [MYCOPHENOLIC ACID] | < 4.89
36 | C[C@@]1(O)[C@H](O)[C@@H](CO)O[C@H]1n1cnc2c(=O)[nH]c(N)nc21 [2'-B-METHYL-GUANOSINE] | < 4.00
37 | O=C(CNC12CC3CC(CC(C3)C1)C2)Nc1ccc(-c2nc3cc(C(F)(F)F)ccc3[nH]2)cc1 | < 4.35

Test system: Vesicular stomatitis virus
Test: Antiviral activity against VSV Indiana lab infected in african green monkey Vero cells after 2 days by plaque reduction assay
Format: functional, organism-based
Conditions: not given

Row | SMILES | Activity
38 | O=C(CCl)Nc1ccc(-c2nc3cc(C(F)(F)F)ccc3[nH]2)cc1 | inactive
39 | CCC(=O)Nc1ccc(-c2nc3ccccc3[nH]2)cc1 | inactive
40 | O=C(CNC12CC3CC(CC(C3)C1)C2)Nc1ccc(-c2nc3cc(C(F)(F)F)ccc3[nH]2)cc1 | inactive

Test system: not listed separately
Test: Cytotoxicity against human MT4 cells after 96 hrs by MTT assay
Format: cell-based
Conditions: MT4 cells
Procedure, shortened: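 Exponentially growing MT-4 cells at 1 × 10^5 cells/mL in RPMI-1640 with 10% FCS, exposed to serial compound dilutions at 37 °C, 5% CO2. Viability by MTT after 96 h; CC50 is the concentration reducing viability of mock-infected cells by 50%.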

Row | SMILES | CC50 at 96 h [µM]
41 | O=C(CCl)Nc1ccc(-c2nc3cc(C(F)(F)F)ccc3[nH]2)cc1 | 5
42 | CCC(=O)Nc1ccc(-c2nc3ccccc3[nH]2)cc1 | 35
43 | C[C@@]1(O)[C@H](O)[C@@H](CO)O[C@H]1n1cnc2c(=O)[nH]c(N)nc21 [2'-B-METHYL-GUANOSINE] | > 100
44 | O=C(CNC12CC3CC(CC(C3)C1)C2)Nc1ccc(-c2nc3cc(C(F)(F)F)ccc3[nH]2)cc1 | 15

Test system: Yellow fever virus
Test: Antiviral activity against Yellow fever virus 17D infected in BHK cells assessed as protection from virus-induced cytopathogenicity after 3 to 4 days by MTT method
Format: functional, organism-based
Conditions: not given

Row | SMILES | pEC50
45 | O=C(CCl)Nc1ccc(-c2nc3cc(C(F)(F)F)ccc3[nH]2)cc1 | < 4.66
46 | CCC(=O)Nc1ccc(-c2nc3ccccc3[nH]2)cc1 | < 4.00
47 | COc1c(C)c2c(c(O)c1C/C=C(\C)CCC(=O)O)C(=O)OC2 [MYCOPHENOLIC ACID] | < 4.00
48 | C[C@@]1(O)[C@H](O)[C@@H](CO)O[C@H]1n1cnc2c(=O)[nH]c(N)nc21 [2'-B-METHYL-GUANOSINE] | 5.74
49 | O=C(CNC12CC3CC(CC(C3)C1)C2)Nc1ccc(-c2nc3cc(C(F)(F)F)ccc3[nH]2)cc1 | < 4.74

Test system: Coxsackievirus B2
Test: Antiviral activity against Human coxsackievirus B2 Ohio-1 infected in african green monkey Vero cells after 3 days by plaque reduction assay
Format: functional, organism-based, Coxsackievirus B2 (strain Ohio-1)
Conditions: Enterovirus B, Vero, 72 h
Procedure, shortened: as §1

Row | SMILES | pEC50
50 | O=C(CCl)Nc1ccc(-c2nc3cc(C(F)(F)F)ccc3[nH]2)cc1 | 4.62
51 | CCC(=O)Nc1ccc(-c2nc3ccccc3[nH]2)cc1 | 5.05
52 | COc1c(C)c2c(c(O)c1C/C=C(\C)CCC(=O)O)C(=O)OC2 [MYCOPHENOLIC ACID] | < 4.89
53 | C[C@@]1(O)[C@H](O)[C@@H](CO)O[C@H]1n1cnc2c(=O)[nH]c(N)nc21 [2'-B-METHYL-GUANOSINE] | 4.70
54 | O=C(CNC12CC3CC(CC(C3)C1)C2)Nc1ccc(-c2nc3cc(C(F)(F)F)ccc3[nH]2)cc1 | < 4.35

Source: ChEMBL document CHEMBL1156237, “Antiviral activity of benzimidazole derivatives. II. Antiviral activity of 2-phenylbenzimidazole derivatives” (Bioorg Med Chem, 2010)
